Measurements from ChEMBL document CHEMBL5346868 (Eur J Med Chem, 2023).

What was measured:
[1] = system: Zika virus; test: Antiviral activity against ZIKV MR766 infected in african green monkey Vero E6 cells assessed as decline in virus induced cytopathogenicity measured after 5 days by MTS based microscopic analysis; assay type: functional, organism-based; conditions: MR766, Vero C1008, 120 h
Procedure, shortened: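 Vero E6 cells (10^4/well) are seeded in MEM with 2% FCS and left to adhere overnight. Cells are then infected with ZIKV MR766 (passaged in C6/36 cells) and given 2-fold serial compound dilutions. After 5 days, CPE is scored by MTS and by microscopy of fixed, stained cells. EC50 is the 50% antiviral effect.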

[2] = Cytotoxicity against african green monkey Vero E6 cells by MTS assay; assay type: toxicity, cell-based, Vero C1008; conditions: chlorocebus sabaeus
Procedure, shortened: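 Cytotoxicity is measured on treated, uninfected Vero E6 cells in parallel with the antiviral assays, using a standard MTS assay. CC50 is the concentration causing a 50% adverse effect on host cells.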

[3] = system: Enterovirus A71; test: Antiviral activity against human Enterovirus 71 BrCr infected in human RD cells assessed as reduction of virus induced cytopathic effect incubated for 3 days by MTS assay; assay type: functional, organism-based; conditions: Enterovirus A, 72 h
Procedure, shortened: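 Confluent RD cells (EMEM, 10% heat-inactivated FBS) are infected with ~100 CCID50 of EV71 BrCr and treated with a compound dilution series. After 3 days at 37 °C, 5% CO2, residual viability is measured by MTS. EC50 is the concentration giving 50% antiviral effect, from at least 2–3 independent experiments.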

[4] = Cytotoxicity against human RD cells by MTS assay; assay type: toxicity, cell-based
Procedure, shortened: (§1)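 Treated, uninfected RD or HeLa cells are run alongside the matching enterovirus CPE assays, with viability read by MTS. CC50 is the concentration giving a 50% adverse effect on host cells.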

[5] = Selectivity index, ratio of CC50 for human RD cells to EC50 for antiviral activity against human Enterovirus 71; assay type: toxicity; conditions: read-out: Ratio CC50/EC50
Procedure, shortened: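 SI is calculated as CC50 on uninfected RD cells divided by EC50 in the 3-day EV71 BrCr CPE-reduction MTS assay.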

[6] = system: SARS-CoV-2; test: Antiviral activity against SARS-CoV-2 BetaCoV/Belgium/GHB-03021/2020 infected in african green monkey Vero cells assessed as decline in virus induced cytopathogenicity measured after 4 days by argon laser scanning microscopic analysis; assay type: functional, organism-based; conditions: Severe acute respiratory syndrome coronavirus 2, BetaCoV/Belgium/GHB-03021/2020, Vero, 96 h
[7] = biological target: METTL3/METTL14 (Homo sapiens, UniProt Q86U44); test: Inhibition of human recombinant full length METTL3/human N-terminal FLAG-tagged METTL14 expressed in SF9 cells assessed as methyltransferase residual activity using ssRNA 5'-rUrArC rArCrU rCrGrA rUrCrU rGrGrA rCrUrA rArArG rCrUrG rCrUrC -3' as substrate incubated for 20 mins followed by H-SAM addition measured after 2 hrs by radio isotope reaction system analysis
Procedure, shortened: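 Compound is pre-incubated for 20 min at room temperature, then 1 μM [3H-methyl]SAM is added for 2 h at room temperature. Activity is reported as % remaining, screened at 100 μM, with IC50 from curve fits.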

[8] = system: Coxsackievirus B3; test: Antiviral activity against Coxsackievirus B3 infected in african green monkey Vero cells assessed as reduction of virus induced cytopathic effect incubated for 3 days by MTS assay; assay type: functional, organism-based; conditions: Enterovirus B, 72 h
Procedure, shortened: (§2)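 Same setup as the EV71 assay: confluent monolayers (Vero A for CVB3; HeLa for CVA21, EV68, HRV-A02, HRV-B14) are infected with virus and treated with a compound dilution series. Incubation is 3 days at 37 °C, 5% CO2, and residual viability is read by MTS. EC50 is the 50% effective concentration, mean of at least 2 independent experiments.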

[9] = Cytotoxicity against african green monkey Vero cells by MTS assay; assay type: toxicity, cell-based; conditions: chlorocebus sabaeus
[10] = system: Coxsackievirus A21; test: Antiviral activity against Coxsackievirus 21 infected in human HeLa cells assessed as reduction of virus induced cytopathic effect incubated for 3 days by MTS assay; assay type: functional, organism-based; conditions: Enterovirus C, 72 h
Procedure, shortened: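 HeLa cells infected with coxsackievirus A21 (~100 CCID50) and treated with a compound dilution series, as in the EV71 set-up. Incubation was 3 days at 37 °C, 5% CO2, with residual viability quantified by MTS. EC50 is the concentration giving 50% antiviral effect. Values are means of ≥2 independent experiments.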

[11] = system: enterovirus D68; test: Antiviral activity against Human enterovirus 68 infected in human HeLa cells assessed as reduction of virus induced cytopathic effect incubated for 3 days by MTS assay; assay type: functional, organism-based; conditions: Enterovirus D, 72 h; procedure, shortened: as §2
[12] = system: rhinovirus A2; test: Antiviral activity against Human rhinovirus 2 infected in human HeLa cells assessed as reduction of virus induced cytopathic effect incubated for 3 days by MTS assay; assay type: functional, organism-based; conditions: Rhinovirus A, 72 h; procedure, shortened: as §2
[13] = system: rhinovirus B14; test: Antiviral activity against Human rhinovirus 14 infected in human HeLa cells assessed as reduction of virus induced cytopathic effect incubated for 3 days by MTS assay; assay type: functional, organism-based; conditions: Rhinovirus B, 72 h; procedure, shortened: as §2
[14] = Cytotoxicity against human HeLa cells by MTS assay; assay type: toxicity, cell-based; procedure, shortened: as §1
[15] = system: Enterovirus A71; test: Antiviral activity against human enterovirus 71 infected in african green monkey vero cells; assay type: functional, organism-based; conditions: Enterovirus A

Sequence of METTL3/METTL14 (Q86U44 whole entry): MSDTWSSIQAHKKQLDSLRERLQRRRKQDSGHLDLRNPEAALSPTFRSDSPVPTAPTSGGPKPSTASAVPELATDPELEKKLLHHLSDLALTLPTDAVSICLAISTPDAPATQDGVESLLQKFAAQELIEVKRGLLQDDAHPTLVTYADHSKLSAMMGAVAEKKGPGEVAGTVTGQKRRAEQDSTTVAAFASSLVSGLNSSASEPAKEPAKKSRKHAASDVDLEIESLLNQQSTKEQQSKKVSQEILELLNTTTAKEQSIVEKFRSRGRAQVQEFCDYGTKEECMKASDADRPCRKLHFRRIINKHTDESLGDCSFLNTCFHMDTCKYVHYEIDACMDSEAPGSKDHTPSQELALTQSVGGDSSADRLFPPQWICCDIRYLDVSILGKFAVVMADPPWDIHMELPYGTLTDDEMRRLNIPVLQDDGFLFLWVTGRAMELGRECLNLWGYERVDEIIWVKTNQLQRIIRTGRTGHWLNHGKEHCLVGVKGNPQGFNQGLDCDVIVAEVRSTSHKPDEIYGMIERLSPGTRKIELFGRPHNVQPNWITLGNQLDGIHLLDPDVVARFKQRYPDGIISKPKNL
Sequence of METTL3/METTL14 (Q9HCE5 whole entry, further chain): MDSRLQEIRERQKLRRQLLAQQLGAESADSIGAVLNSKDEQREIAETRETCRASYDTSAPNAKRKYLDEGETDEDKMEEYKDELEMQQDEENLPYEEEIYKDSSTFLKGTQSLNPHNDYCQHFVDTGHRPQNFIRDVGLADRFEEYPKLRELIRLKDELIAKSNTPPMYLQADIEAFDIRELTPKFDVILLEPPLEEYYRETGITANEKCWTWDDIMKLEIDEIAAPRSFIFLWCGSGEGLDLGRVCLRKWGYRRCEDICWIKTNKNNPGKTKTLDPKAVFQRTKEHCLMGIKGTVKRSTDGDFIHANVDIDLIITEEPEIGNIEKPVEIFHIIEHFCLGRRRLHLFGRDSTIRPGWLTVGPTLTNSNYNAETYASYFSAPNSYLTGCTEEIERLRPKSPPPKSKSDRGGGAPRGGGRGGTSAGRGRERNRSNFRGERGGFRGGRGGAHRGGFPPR

| Structure (SMILES) | EC50 [1] [µM] | CC50 [2] [µM] | EC50 [3] [µM] | CC50 [4] [µM] | selectivity ratio [5] | EC50 [6] [µM] | IC50 [7] [µM] | EC50 [8] [µM] | CC50 [9] [µM] | EC50 [10] [µM] | EC50 [11] [µM] | EC50 [12] [µM] | EC50 [13] [µM] | CC50 [14] [µM] | EC50 [15] [µM] |
| --- | --- | --- | --- | --- | --- | --- | --- | --- | --- | --- | --- | --- | --- | --- | --- |
| C[C@@]1(O)[C@H](O)[C@@H](CO)O[C@H]1n1ccc2c(N)ncnc21 [BETA-2'-C-METHYL-7-DEAZA-ADENOSINE] | 20 | > 300 | – | – | – | – | – | – | – | – | – | – | – | – | – |
| CSC[C@H]1O[C@@H](n2cnc3c(NC(C)c4cccc(Cl)c4)ncnc32)[C@H](O)[C@@H]1O (stereo partly specified) | > 100 | 50.8 | 4.21 | 44.3 | 10.5 | > 100 | – | – | – | – | – | – | – | – | – |
| CSC[C@H]1O[C@@H](n2cnc3c(NCc4cccc(S(F)(F)(F)(F)F)c4)ncnc32)[C@H](O)[C@@H]1O | > 100 | 46.4 | 1.85 | 23.5 | 12.7 | > 100 | – | – | – | – | – | – | – | – | – |
| OC[C@H]1O[C@@H](n2ccc3c(NCc4cccc(Cl)c4)ncnc32)[C@H](O)[C@@H]1O | > 100 | > 100 | 0.065 | > 20 | > 301 | > 100 | 58.8 | – | – | – | – | – | – | – | – |
| CSC[C@H]1O[C@@H](n2cnc3c(NCc4cccc(C)c4)ncnc32)[C@H](O)[C@@H]1O | > 100 | > 100 | 0.898 | > 75 | > 83.5 | > 100 | – | > 100 | > 50 | > 100 | > 100 | > 100 | > 100 | > 100 | – |
| CSC[C@H]1O[C@@H](n2cnc3c(NCc4ccc(Cl)cc4)ncnc32)[C@H](O)[C@@H]1O | > 100 | > 100 | 8.05 | > 100 | > 12.1 | > 100 | – | – | – | – | – | – | – | – | – |
| C#C[C@@]1(O)[C@H](O)[C@@H](CO)O[C@H]1n1ccc2c(N)ncnc21 | – | – | – | – | – | – | – | – | – | – | – | – | – | – | 0.625 |
| CSC[C@H]1O[C@@H](n2cnc3c(NCc4ccccc4Cl)ncnc32)[C@H](O)[C@@H]1O | > 100 | > 100 | 2.61 | > 100 | > 38.3 | > 100 | – | – | – | – | – | – | – | – | – |
| CSC[C@H]1O[C@@H](n2cnc3c(NCc4cccc(Cl)c4)ncnc32)[C@H](O)[C@@H]1O | > 100 | > 100 | 0.53 | > 20 | > 37.7 | > 100 | 184 | – | – | – | – | – | – | – | – |
| COC(=O)[C@H](CCSC[C@H]1O[C@@H](n2cnc3c(NCc4cccc(Cl)c4)ncnc32)[C@H](O)[C@@H]1O)NC(=O)C(F)(F)F | > 100 | > 100 | 4.5 | > 100 | > 16.9 | > 100 | – | > 100 | > 100 | 54.6 | > 100 | > 100 | > 100 | > 100 | – |
| CSC[C@H]1O[C@@H](n2cnc3c(N4CCc5ccccc54)ncnc32)[C@H](O)[C@@H]1O | > 100 | > 100 | 19 | 64.9 | 3.4 | > 100 | – | – | – | – | – | – | – | – | – |
| Cc1cccc(CNc2ncnc3c2ncn3[C@@H]2O[C@H](CO)[C@@H](O)[C@H]2O)c1 | > 100 | > 100 | 0.094 | > 100 | > 1060 | > 100 | – | > 100 | > 100 | 36.4 | 8.9 | > 100 | > 100 | > 100 | – |
| CSC[C@H]1O[C@@H](n2cnc3c(NCc4cccc(C(F)(F)F)c4)ncnc32)[C@H](O)[C@@H]1O | > 100 | > 100 | > 20 | > 100 | – | > 100 | – | – | – | – | – | – | – | – | – |
